From ChEMBL document CHEMBL1155198, “Non-nucleoside inhibitors of HCV polymerase NS5B. Part 4: structure-based design, synthesis, and biological evaluation of benzo[d]isothiazole-1,1-dioxides” (Bioorg Med Chem Lett, 2009)

Tests used:
[1] = molecular target: Genome polyprotein (Hepatitis C virus genotype 1b (isolate Con1) (HCV), UniProt Q9WMX2); assay: Inhibition of […] con1 NS5B polymerase assessed as [3H]UTP incorporation into acid insoluble RNA product
[2] = tested on: Hepatitis C virus; assay: Antiviral activity against HCV1b infected in human 2209-23 cells assessed as inhibition of virus RNA replication by Renilla luciferase reporter gene assay; format: functional, organism-based, Hepacivirus hominis; conditions: genotype 1b
[3] = tested on: Hepatitis C virus; assay: Antiviral activity against HCV1b infected in human 2209-23 cells assessed as inhibition of virus RNA replication by Renilla luciferase reporter gene assay in presence of 40% human serum; format: functional, organism-based, Hepacivirus hominis; conditions: genotype 1b
Method in brief: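 Serum-shift version of the HCV subgenomic replicon (GT-1b) cell assay, with 40% human serum added to assess the effect of protein binding.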

[4] = tested on: Hepatitis C virus; assay: Antiviral activity against HCV1b infected in human 2209-23 cells assessed as inhibition of virus RNA replication by Renilla luciferase reporter gene assay in presence of 5% fetal bovine serum; format: functional, organism-based, Hepacivirus hominis; conditions: genotype 1b
Method in brief: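 Cell-based HCV subgenomic replicon (genotype 1b) assay run in medium containing 5% fetal bovine serum.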

[5] = tested on: Hepatitis C virus; assay: Ratio of EC50 for HCV GT-1a replicon over EC50 for HCV GT-1b replicon
[6] = tested on: Hepatitis C virus; assay: Selectivity ratio, EC50 for HCV1b in presence of 40% human serum to EC50 for HCV1b in presence of 5% fetal bovine serum; format: functional, Hepacivirus hominis, genotype 1b
[7] = Clearance in rat at 2 mg/kg, iv and 5 mg/kg, po; format: ADME, organism-based; conditions: in vivo
Method in brief: (§1)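 Single-dose PK in rats or cynomolgus monkeys; intravenous dose 2 mg/Kg, oral dose 5 mg/Kg; parameters reported as means.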

[8] = AUC in rat at 2 mg/kg, iv and 5 mg/kg, po; format: ADME, organism-based; conditions: plasma; method in brief: as §1
[9] = Metabolic stability in rat liver microsomes; format: ADME, Microsome; conditions: read-out: Stability
[10] = Half life in rat at 2 mg/kg, iv and 5 mg/kg, po; format: ADME, organism-based; conditions: in vivo; method in brief: as §1
[11] = Oral bioavailability in rat at 5 mg/kg; format: ADME, organism-based; conditions: in vivo; method in brief: as §1
[12] = tested on: Caco-2; assay: Efflux ratio of permeability from basolateral to apical over apical to basolateral side in human Caco-2 cells after 21 days; conditions: caco-2, 504 h
[13] = Clearance in cynomolgus monkey at 2 mg/kg, iv and 5 mg/kg, po; format: ADME, organism-based, Macaca fascicularis; conditions: in vivo; method in brief: as §1
[14] = AUC in cynomolgus monkey at 2 mg/kg, iv and 5 mg/kg, po; format: ADME, organism-based, Macaca fascicularis; conditions: plasma; method in brief: as §1
[15] = Oral bioavailability in cynomolgus monkey at 5 mg/kg; format: ADME, organism-based, Macaca fascicularis; conditions: in vivo; method in brief: as §1
[16] = Metabolic stability in cynomolgus monkey liver microsomes; format: ADME, Macaca fascicularis, Microsome; conditions: read-out: Stability
[17] = Half life in cynomolgus monkey at 2 mg/kg, iv and 5 mg/kg, po; format: ADME, organism-based, Macaca fascicularis; conditions: in vivo; method in brief: as §1

Chain of Genome polyprotein (Q9WMX2 2420-3010 limits assumed): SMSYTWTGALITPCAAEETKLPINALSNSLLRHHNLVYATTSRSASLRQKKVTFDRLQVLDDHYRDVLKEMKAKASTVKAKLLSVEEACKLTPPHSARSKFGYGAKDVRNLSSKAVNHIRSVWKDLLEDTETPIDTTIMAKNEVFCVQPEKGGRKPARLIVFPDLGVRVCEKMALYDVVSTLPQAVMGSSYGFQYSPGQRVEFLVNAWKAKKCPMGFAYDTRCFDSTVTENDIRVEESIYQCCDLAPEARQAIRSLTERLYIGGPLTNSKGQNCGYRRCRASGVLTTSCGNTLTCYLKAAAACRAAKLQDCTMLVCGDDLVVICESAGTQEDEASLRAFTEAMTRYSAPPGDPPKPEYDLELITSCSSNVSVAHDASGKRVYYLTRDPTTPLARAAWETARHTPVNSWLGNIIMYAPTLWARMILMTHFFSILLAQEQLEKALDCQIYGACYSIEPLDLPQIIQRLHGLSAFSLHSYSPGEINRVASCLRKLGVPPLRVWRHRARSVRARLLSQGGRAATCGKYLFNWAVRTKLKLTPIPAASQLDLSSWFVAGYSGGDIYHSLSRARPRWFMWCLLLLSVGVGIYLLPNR

Compound | IC50 [1] [nM] | EC50 [3] [nM] | EC50 [4] [nM] | Ratio EC50 [5] | Ratio IC50 [6] | further results
CC(C)(C)[C@H]1C(O)=C(C2=NS(=O)(=O)c3c(CNS(C)(=O)=O)cccc32)C(=O)N1Cc1ccc(F)cc1 | – | 3730 | 100 | 2 | 37.3 | –
CC(C)(C)[C@H]1C(O)=C(C2=NS(=O)(=O)c3c(OCS(N)(=O)=O)cccc32)C(=O)N1Cc1ccc(F)cc1 | 6 | 2900 | 228 | – | 12.7 | –
CC(C)(C)[C@H]1C(O)=C(C2=NS(=O)(=O)c3cc(CNS(C)(=O)=O)ccc32)C(=O)N1Cc1ccc(F)cc1 | 43 | – | – | – | – | EC50 [2]: 3840 nM
CC(C)(C)[C@H]1C(O)=C(C2=NS(=O)(=O)c3c(CN4CCCCS4(=O)=O)cccc32)C(=O)N1Cc1ccc(F)cc1 | 12 | 4660 | 202 | – | 23.1 | –
CN(Cc1cccc2c1S(=O)(=O)N=C2C1=C(O)[C@H](C(C)(C)C)N(Cc2ccc(F)c(Cl)c2)C1=O)S(C)(=O)=O | 10 | 3040 | 108 | – | 28.1 | –
Cc1cc(CN2C(=O)C(C3=NS(=O)(=O)c4c(CN(C)S(C)(=O)=O)cccc43)=C(O)[C@@H]2C(C)(C)C)ccc1F | 5 | 1070 | 129 | 2 | 8.27 | clearance [7]: 34.4 mL/min/kg; AUC [8]: 582 ng·h/mL; microsomal CLint [9]: 939 µL/min/mg; half-life [10]: 3.37 h; bioavailability [11]: 24%; Ratio [12]: 4.3
CC(C)(C)[C@H]1C(O)=C(C2=NS(=O)(=O)c3c(OCS(C)(=O)=O)cccc32)C(=O)N1Cc1ccc(F)cc1 | 9 | 4660 | 235 | – | 19.8 | –

Further lines, with some results ahead:

IC50 [1] [nM] | EC50 [3] [nM] | EC50 [4] [nM] | Compound | Ratio EC50 [5] | Ratio IC50 [6] | further results
5 | – | – | CC(C)(C)[C@H]1C(O)=C(C2=NS(=O)(=O)c3c(NS(C)(=O)=O)cccc32)C(=O)N1Cc1ccc(F)cc1 | – | – | EC50 [2]: 4920 nM
3 | 1170 | 76 | Cc1cc(CN2C(=O)C(C3=NS(=O)(=O)c4c(CNS(N)(=O)=O)cccc43)=C(O)[C@@H]2C(C)(C)C)ccc1F | 2 | 15.3 | clearance [7]: 48 mL/min/kg; AUC [8]: 102 ng·h/mL; microsomal CLint [9]: 239 µL/min/mg; half-life [10]: 4.7 h; bioavailability [11]: 8.2%; Ratio [12]: 6.7
4 | 4800 | 282 | CC(C)(C)[C@H]1C(O)=C(C2=NS(=O)(=O)c3c(CCS(C)(=O)=O)cccc32)C(=O)N1Cc1ccc(F)cc1 | – | 17 | –
1 | 1270 | 272 | CN(Cc1cccc2c1S(=O)(=O)N=C2C1=C(O)[C@H](C(C)(C)C)N(Cc2ccc(F)cc2)C1=O)S(N)(=O)=O | – | 5.9 | –
4 | 2570 | 82 | Cc1cc(CN2C(=O)C(C3=NS(=O)(=O)c4c(CNS(C)(=O)=O)cccc43)=C(O)[C@@H]2C(C)(C)C)ccc1F | 2 | 31.3 | clearance [7]: 8.4 mL/min/kg; clearance [13]: 10 mL/min/kg; AUC [8]: 2750 ng·h/mL; microsomal CLint [9]: 431 µL/min/mg; AUC [14]: 1230 ng·h/mL; bioavailability [15]: 11%; half-life [10]: 4.18 h; bioavailability [11]: 17%; Ratio [12]: 31; microsomal CLint [16]: 23 µL/min/mg; half-life [17]: 1.75 h
3 | 1300 | 105 | CC(C)(C)[C@H]1C(O)=C(C2=NS(=O)(=O)c3c(CNS(N)(=O)=O)cccc32)C(=O)N1Cc1ccc(F)cc1 | – | 12.4 | –
